{"source": "paper PMC9476936", "about": "(ACS Pharmacology & Translational Science, 2021)", "key": {"ABCB1": {"tested_on": "ABCB1", "conditions": "cited from earlier work"}, "human ABCB1 [1]": {"molecular_target": "T1, human ABCB1 (Homo sapiens, UniProt P08183)", "T1 sequence (P08183 whole entry)": "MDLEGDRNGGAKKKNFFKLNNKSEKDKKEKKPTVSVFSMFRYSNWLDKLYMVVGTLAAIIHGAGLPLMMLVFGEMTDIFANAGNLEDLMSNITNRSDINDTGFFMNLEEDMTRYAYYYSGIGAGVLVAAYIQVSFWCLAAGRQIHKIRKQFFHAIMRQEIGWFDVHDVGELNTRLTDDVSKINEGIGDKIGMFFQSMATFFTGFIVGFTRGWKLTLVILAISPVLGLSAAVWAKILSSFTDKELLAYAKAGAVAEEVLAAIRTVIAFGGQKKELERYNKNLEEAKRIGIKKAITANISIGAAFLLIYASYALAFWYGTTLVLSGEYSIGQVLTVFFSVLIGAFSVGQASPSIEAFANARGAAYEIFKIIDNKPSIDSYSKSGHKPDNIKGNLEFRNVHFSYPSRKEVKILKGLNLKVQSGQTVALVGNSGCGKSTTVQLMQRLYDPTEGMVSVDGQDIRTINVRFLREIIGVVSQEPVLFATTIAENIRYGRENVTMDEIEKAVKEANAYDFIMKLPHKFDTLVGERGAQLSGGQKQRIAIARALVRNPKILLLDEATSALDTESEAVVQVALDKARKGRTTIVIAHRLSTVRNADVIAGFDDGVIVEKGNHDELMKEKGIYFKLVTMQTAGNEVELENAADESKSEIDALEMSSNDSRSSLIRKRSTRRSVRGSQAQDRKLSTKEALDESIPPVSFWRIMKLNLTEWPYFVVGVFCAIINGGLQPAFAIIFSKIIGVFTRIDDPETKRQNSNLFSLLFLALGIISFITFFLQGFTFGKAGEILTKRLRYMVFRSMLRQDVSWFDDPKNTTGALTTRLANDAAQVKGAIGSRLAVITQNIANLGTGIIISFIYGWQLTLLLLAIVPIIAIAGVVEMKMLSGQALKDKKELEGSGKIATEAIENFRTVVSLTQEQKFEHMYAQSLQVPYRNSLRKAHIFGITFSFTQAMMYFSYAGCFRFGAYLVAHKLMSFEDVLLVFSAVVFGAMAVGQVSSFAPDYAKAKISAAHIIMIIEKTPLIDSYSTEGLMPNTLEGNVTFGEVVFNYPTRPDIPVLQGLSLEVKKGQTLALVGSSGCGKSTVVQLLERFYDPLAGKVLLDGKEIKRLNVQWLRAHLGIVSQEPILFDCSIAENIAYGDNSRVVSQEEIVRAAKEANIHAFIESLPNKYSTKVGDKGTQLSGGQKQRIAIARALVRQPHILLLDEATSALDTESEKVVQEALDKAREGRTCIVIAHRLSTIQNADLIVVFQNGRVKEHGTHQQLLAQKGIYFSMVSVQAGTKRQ", "type": "biochemical"}, "human ABCB1 [2]": {"molecular_target": "T1, human ABCB1", "type": "biochemical", "conditions": "2 μM BPD, 690 nm"}, "human ABCB1 [3]": {"molecular_target": "T1, human ABCB1", "type": "biochemical", "remark": "listed apart in the source"}, "human ABCB1 [4]": {"molecular_target": "T1, human ABCB1", "type": "biochemical", "remark": "listed apart in the source"}, "human ABCG2 [5]": {"molecular_target": "T2, human ABCG2 (Homo sapiens, UniProt Q9UNQ0)", "T2 sequence (Q9UNQ0 1-655)": "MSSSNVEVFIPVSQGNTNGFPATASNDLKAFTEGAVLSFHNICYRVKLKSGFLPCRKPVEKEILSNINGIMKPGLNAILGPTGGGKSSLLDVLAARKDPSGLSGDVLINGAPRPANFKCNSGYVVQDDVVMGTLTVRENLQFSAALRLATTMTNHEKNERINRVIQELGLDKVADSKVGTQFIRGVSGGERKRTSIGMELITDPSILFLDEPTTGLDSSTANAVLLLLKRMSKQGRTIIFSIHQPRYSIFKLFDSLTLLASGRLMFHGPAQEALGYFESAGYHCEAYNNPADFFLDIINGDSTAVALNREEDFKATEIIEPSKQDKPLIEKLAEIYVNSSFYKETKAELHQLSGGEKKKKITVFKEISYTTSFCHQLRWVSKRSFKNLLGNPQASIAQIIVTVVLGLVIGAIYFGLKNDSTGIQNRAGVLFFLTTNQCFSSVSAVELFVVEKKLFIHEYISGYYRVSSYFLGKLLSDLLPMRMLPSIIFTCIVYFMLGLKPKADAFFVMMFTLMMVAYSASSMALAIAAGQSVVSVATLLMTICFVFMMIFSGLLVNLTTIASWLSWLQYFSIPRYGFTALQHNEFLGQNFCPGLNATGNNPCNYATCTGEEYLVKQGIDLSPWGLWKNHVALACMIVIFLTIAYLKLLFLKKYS", "type": "biochemical", "in_short": "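Human ABCG2 (N-terminal His10) vesicles from baculovirus-infected High Five cells; 35 μg protein/50 μL in MES-Tris pH 6.8 buffer with 2 mM DTT. Photosensitizer (0–20 μM) added at 37 °C for 3 min, then 690 nm light (0–5 J/cm2, 50 mW/cm2). Fixed 0.5 J/cm2 for the dose series; fixed 2 μM for the fluence series. Denatured at 37 °C for 20 min, 7% Tris-acetate gel, 10 μg/lane, colloidal blue stain, densitometry.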"}, "human ABCG2 [6]": {"molecular_target": "T2, human ABCG2", "assay": "Vanadate", "type": "biochemical", "conditions": "read-out: IC50 for ATPase activity of ABCG2; light activation (+hv) 690 nm, 0.05 J/cm2, 50 mW/cm2; membrane vesicles"}, "[7]": {"conditions": "2 μM BPD, light fluence increased from 0 to 5 J/cm2"}, "[8]": {"conditions": "BPD 20 μM + light 690 nm, 5 J/cm2, 50 mW/cm2"}}, "note": "Where two headings read alike, the source gives them in different places."}
{"compound": "COc1cc2c(cc1OC)CN(CCc1ccc(NC(=O)c3cc(OC)c(OC)cc3NC(=O)c3cnc4ccccc4c3)cc1)CC2", "note": "[tariquidar]", "values": [{"measurement": "concentrations inhibiting both drug transport and ATPase activity of ABCB1", "setting": "ABCB1", "value": "sub-micromolar concentrations"}]}
{"compound": "O[C@@H](COc1cccc2ncccc12)CN1CCN([C@@H]2c3ccccc3[C@@H]3[C@H](c4ccccc42)C3(F)F)CC1", "note": "[zosuquidar]", "values": [{"measurement": "concentrations inhibiting both drug transport and ATPase activity of ABCB1", "setting": "ABCB1", "value": "sub-micromolar concentrations"}]}
{"compound": "benzoporphyrin derivative [BPD]", "values": [{"measurement": "reduction of ATPase activity of ABCB1 in nanodiscs", "setting": "human ABCB1 [1]; absence of light activation", "value": "51.7 ± 5.3", "unit": "%"}, {"measurement": "reduction of ATPase activity of ABCB1 in nanodiscs", "setting": "human ABCB1 [1]; light activation 690 nm, 0.05 J/cm2, 50 mW/cm2", "value": "97.3 ± 1.3", "unit": "%"}, {"measurement": "disappearance of protein band corresponding to monomeric ABCB1 in nanodiscs", "setting": "human ABCB1 [2]; 50 mW/cm2, 0.5 J/cm2", "value": "49.0 ± 2.6", "unit": "%"}, {"measurement": "disappearance of protein band corresponding to monomeric ABCB1 in nanodiscs", "setting": "human ABCB1 [2]; 50 mW/cm2, 5 J/cm2", "value": "88.0 ± 3.5", "unit": "%"}, {"measurement": "further reduction of ATPase activity of ABCB1 by light activation", "setting": "human ABCB1 [3]; +hv 690 nm, 0.05 J/cm2, 50 mW/cm2 versus −hv, stated jointly for ABCB1 and ABCG2", "value": "up to 12 fold"}, {"measurement": "IC50", "setting": "human ABCB1 [3]; read-out: IC50 for ATPase activity of ABCB1, light activation (+hv) 690 nm, 0.05 J/cm2, 50 mW/cm2, membrane vesicles", "value": "700 ± 100", "unit": "nM"}, {"measurement": "reduction of monomeric ABCB1 band intensity", "setting": "human ABCB1 [4]; [7]", "value": 9.1, "unit": "fold"}, {"measurement": "BPD concentration at which ABCB1 aggregation bands became evident", "setting": "human ABCB1 [4]; 0.5 J/cm2, 690 nm", "value": "higher than 0.5 μM"}, {"measurement": "band corresponding to monomeric ABCB1", "setting": "human ABCB1 [4]; [8]", "value": "disappeared"}, {"measurement": "intensity of protein band of monomeric (non-aggregated) ABCB1", "setting": "human ABCB1 [4]; BPD alone 20 μM, no light", "value": "did not alter"}, {"measurement": "reduction of monomeric ABCG2 band intensity", "setting": "human ABCG2 [5]; [7]", "value": 5.4, "unit": "fold"}, {"measurement": "BPD concentration at which ABCG2 aggregation bands became evident", "setting": "human ABCG2 [5]; 0.5 J/cm2, 690 nm", "value": "higher than 0.5 μM"}, {"measurement": "band corresponding to monomeric ABCG2", "setting": "human ABCG2 [5]; [8]", "value": "disappeared"}, {"measurement": "intensity of protein band of monomeric (non-aggregated) ABCG2", "setting": "human ABCG2 [5]; BPD alone 20 μM, no light", "value": "did not alter"}, {"measurement": "IC50", "setting": "human ABCG2 [6]", "value": "800 ± 100", "unit": "nM"}]}
{"compound": "COc1cc2c(cc1OC)CN(CCc1ccc(NC(=O)c3cccc4c(=O)c5cccc(OC)c5[nH]c34)cc1)CC2", "note": "[elacridar]", "values": [{"measurement": "concentrations inhibiting both drug transport and ATPase activity of ABCB1", "setting": "ABCB1", "value": "sub-micromolar concentrations"}]}
